According to ChEMBL document CHEMBL2390847, “Synthesis and biological evaluation of novel phosphatidylinositol 3-kinase inhibitors: Solubilized 4-substituted benzimidazole analogs of 2-(difluoromethyl)-1-[4,6-di(4-morpholinyl)-1,3,5-triazin-2-yl]-1H-benzimidazole (ZSTK474)” (Eur J Med Chem, 2013):

Legend:
[1] = Aqueous solubility of the compound in water by HPLC analysis; type: physicochemical
Procedure, shortened: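 Solid mixed with water to make 2 mM, sonicated 15 min, centrifuged; supernatant diluted 2-fold, recentrifuged, analysed by C18 HPLC (acetonitrile/45 mM ammonium formate pH 3.5 gradient); peak area compared with DMSO standard.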

[2] = target: PI3-kinase p110-alpha/p85-alpha (Homo sapiens, UniProt P42336); test: Inhibition of recombinant PI3K p110alpha/p85alpha (unknown origin) using phosphotidylinositol as susbstrate after 1 hr by thin layer paper chromatographic analysis in presence of [gamma-33P]ATP; type: protein-complex assay
[3] = Cytotoxicity against human NZB5 cells expressing wild type PI3K p110alpha assessed as growth inhibition after 5 days by [3H]-thymidine incorporation assay; type: functional, cell-based
Procedure, shortened: (§1)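 NZB5 (medulloblastoma, wild-type p110α) and NZOV9 (ovarian endometrioid adenocarcinoma, Y1021C p110α) cells cultured with drug for 5 days; proliferation by [³H]-thymidine incorporation at end; IC50 as 50% inhibition versus controls, averaged over at least two determinations.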

[4] = Cytotoxicity against human NZOV9 cells expressing PI3K p110alpha Y1021C mutant assessed as growth inhibition after 5 days by [3H]-thymidine incorporation assay; type: functional, cell-based; procedure, shortened: as §1
[5] = target: PI3-kinase p110-delta/p85-alpha (Homo sapiens, UniProt O00329); test: Inhibition of recombinant PI3K p110delta/p85alpha (unknown origin) using phosphotidylinositol as susbstrate after 1 hr by thin layer paper chromatographic analysis in presence of [gamma-33P]ATP; type: protein-complex assay
PI3K p110 beta/p85 alpha = PI3K p110 beta/p85 alpha (Homo sapiens, UniProt P42338); test: Inhibition of recombinant PI3K p110beta/p85alpha (unknown origin) using phosphotidylinositol as susbstrate after 1 hr by thin layer paper chromatographic analysis in presence of [gamma-33P]ATP; type: protein-complex assay
[6] = target: T1, Phosphatidylinositol 4,5-bisphosphate 3-kinase catalytic subunit alpha isoform (Homo sapiens, UniProt P42336, H1047R); test: Inhibition of PI3K p110alpha H1047R mutant in human HCT116 cells assessed as inhibition of AKT/PKB phosphorylation at Thr308 incubated for 15 mins prior to insulin stimulation measured after 5 mins by immunoblot analysis; type: cell-based, HCT-116
Mus musculus [7] = test: Toxicity in rag1-deficient mouse xenografted with human U87MG cells assessed as mortality without preceding sings of toxicity at 60 mg/kg, ip qd after 14 days relative to control; type: organism-based, U-87MG ATCC; set-up: dose 60 mg/kg, route intraperitoneal; conditions: in vivo, 336 h
[8] = Tmax in C57 mouse at 10 mg/kg, ip; type: ADME, organism-based; set-up: dose 10 mg/kg, route intraperitoneal; conditions: in vivo
Procedure, shortened: (§2)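 Male specific pathogen-free age-matched C57 mice; single 10 mg/kg i.p. dose in 10% EtOH; animals culled at multiple time points; blood by cardiac puncture into EDTA, plasma separated by centrifugation, protein precipitated in MeOH.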

[9] = Half life in C57 mouse at 10 mg/kg, ip; type: ADME, organism-based; set-up: dose 10 mg/kg, route intraperitoneal; conditions: in vivo; procedure, shortened: as §2
Mus musculus [10] = test: Toxicity in rag1-deficient mouse xenografted with human U87MG cells assessed as body weight loss at 60 mg/kg, ip qd after 14 days relative to control; type: organism-based, U-87MG ATCC; set-up: dose 60 mg/kg, route intraperitoneal; conditions: in vivo, 336 h
[11] = Cmax in C57 mouse at 10 mg/kg, ip; type: ADME, organism-based; set-up: dose 10 mg/kg, route intraperitoneal; conditions: in vivo; procedure, shortened: as §2
[12] = Antitumor activity against human U87MG cells xenografted in rag1-deficient mouse assessed as tumor growth inhibition at 60 mg/kg, ip qd measured after 7 days relative to control; conditions: U-87 MG, 168 h, read-out: TGI
[13] = AUC (infinity) in C57 mouse at 10 mg/kg, ip; type: ADME, organism-based; set-up: dose 10 mg/kg, route intraperitoneal, time infinity; conditions: plasma; procedure, shortened: as §2
[14] = target: T1, Phosphatidylinositol 4,5-bisphosphate 3-kinase catalytic subunit alpha isoform; test: Inhibition of PI3K p110alpha H1047R mutant in human HCT116 cells assessed as inhibition of AKT/PKB phosphorylation at Ser473 incubated for 15 mins prior to insulin stimulation measured after 5 mins by immunoblot analysis; type: cell-based, HCT-116
[15] = Antitumor activity against human U87MG cells xenografted in rag1-deficient mouse assessed as tumor growth inhibition at 15 mg/kg, ip qd measured after 7 days relative to control; conditions: U-87 MG, 168 h, read-out: TGI
Mus musculus [16] = test: Toxicity in rag1-deficient mouse xenografted with human U87MG cells assessed as body weight loss at 15 mg/kg, ip qd after 14 days relative to control; type: organism-based, U-87MG ATCC; set-up: dose 15 mg/kg, route intraperitoneal; conditions: in vivo, 336 h
[17] = Antitumor activity against human U87MG cells xenografted in rag1-deficient mouse assessed as tumor growth inhibition at 40 mg/kg, ip qd measured after 7 days relative to control; conditions: U-87 MG, 168 h, read-out: TGI
Mus musculus [18] = test: Toxicity in rag1-deficient mouse xenografted with human U87MG cells assessed as body weight loss at 40 mg/kg, ip qd after 14 days relative to control; type: organism-based, U-87MG ATCC; set-up: dose 40 mg/kg, route intraperitoneal; conditions: in vivo, 336 h
Mus musculus [19] = test: Toxicity in rag1-deficient mouse xenografted with human U87MG cells assessed as mortality at 40 mg/kg, ip qd after 14 days relative to control; type: organism-based, U-87MG ATCC; set-up: dose 40 mg/kg, route intraperitoneal; conditions: in vivo, 336 h
Procedure, shortened: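 Female specific-pathogen-free Rag1−/− mice given 5 × 10⁶ U87MG cells s.c. in PBS on the right flank. Dosing started 3–4 weeks later, once tumors averaged about 8 mm. Drug was given i.p. daily for 14 days at 10 mL/kg as free base, in 10% DMSO, 15% Cremophor EL, 15% EtOH and 60% saline. Bodyweight and tumor volume were recorded every 2–3 days.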

Sequence of PI3-kinase p110-delta/p85-alpha (P27986 whole entry): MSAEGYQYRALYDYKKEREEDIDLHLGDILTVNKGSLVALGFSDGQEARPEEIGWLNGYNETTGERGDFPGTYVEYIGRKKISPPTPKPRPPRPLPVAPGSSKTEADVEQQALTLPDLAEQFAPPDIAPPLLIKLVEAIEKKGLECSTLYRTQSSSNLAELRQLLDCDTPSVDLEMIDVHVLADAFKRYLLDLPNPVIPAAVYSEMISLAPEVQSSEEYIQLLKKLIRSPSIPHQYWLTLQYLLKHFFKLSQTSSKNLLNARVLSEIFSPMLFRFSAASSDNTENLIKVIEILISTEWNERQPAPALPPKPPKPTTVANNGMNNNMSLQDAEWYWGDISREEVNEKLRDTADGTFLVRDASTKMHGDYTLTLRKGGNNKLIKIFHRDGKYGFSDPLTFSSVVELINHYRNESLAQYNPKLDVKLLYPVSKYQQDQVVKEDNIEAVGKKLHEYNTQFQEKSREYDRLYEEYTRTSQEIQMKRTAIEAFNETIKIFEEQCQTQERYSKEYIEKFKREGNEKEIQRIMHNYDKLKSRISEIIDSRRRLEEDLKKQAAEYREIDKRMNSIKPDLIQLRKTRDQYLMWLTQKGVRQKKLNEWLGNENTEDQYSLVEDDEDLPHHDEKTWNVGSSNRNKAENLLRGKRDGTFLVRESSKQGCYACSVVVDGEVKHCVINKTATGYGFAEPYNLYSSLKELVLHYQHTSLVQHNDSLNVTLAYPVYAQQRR
Sequence of PI3-kinase p110-delta/p85-alpha (O00329 whole entry): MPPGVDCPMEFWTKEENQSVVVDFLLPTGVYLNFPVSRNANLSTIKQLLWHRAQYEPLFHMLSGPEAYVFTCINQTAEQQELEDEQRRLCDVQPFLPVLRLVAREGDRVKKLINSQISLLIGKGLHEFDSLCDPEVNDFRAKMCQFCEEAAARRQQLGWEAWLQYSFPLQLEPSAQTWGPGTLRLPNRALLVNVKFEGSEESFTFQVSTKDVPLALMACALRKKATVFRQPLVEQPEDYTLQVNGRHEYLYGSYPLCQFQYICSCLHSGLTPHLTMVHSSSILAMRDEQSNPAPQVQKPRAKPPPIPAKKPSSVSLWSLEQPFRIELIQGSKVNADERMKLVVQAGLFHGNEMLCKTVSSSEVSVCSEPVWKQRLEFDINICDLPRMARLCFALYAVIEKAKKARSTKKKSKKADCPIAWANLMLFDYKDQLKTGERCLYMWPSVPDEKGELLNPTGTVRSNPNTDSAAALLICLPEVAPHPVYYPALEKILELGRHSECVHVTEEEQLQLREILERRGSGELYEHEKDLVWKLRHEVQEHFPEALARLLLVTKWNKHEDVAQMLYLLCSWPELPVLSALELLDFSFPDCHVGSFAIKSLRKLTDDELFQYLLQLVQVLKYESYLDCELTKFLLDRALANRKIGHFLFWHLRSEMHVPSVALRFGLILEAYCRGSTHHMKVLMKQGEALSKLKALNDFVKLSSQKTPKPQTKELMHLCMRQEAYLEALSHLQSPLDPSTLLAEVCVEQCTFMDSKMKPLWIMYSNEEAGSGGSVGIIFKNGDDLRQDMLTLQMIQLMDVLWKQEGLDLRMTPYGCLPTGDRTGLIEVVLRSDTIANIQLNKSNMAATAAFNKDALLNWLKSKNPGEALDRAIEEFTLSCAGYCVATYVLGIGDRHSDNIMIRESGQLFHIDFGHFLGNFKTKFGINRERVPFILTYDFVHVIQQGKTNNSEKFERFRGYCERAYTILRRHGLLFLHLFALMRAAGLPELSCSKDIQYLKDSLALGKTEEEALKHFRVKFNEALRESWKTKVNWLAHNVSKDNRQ
Sequence of PI3K p110 beta/p85 alpha (P27986 whole entry, canonical isoform): as the sequence (P27986 whole entry) above
Sequence of PI3K p110 beta/p85 alpha (P42338 whole entry, canonical isoform): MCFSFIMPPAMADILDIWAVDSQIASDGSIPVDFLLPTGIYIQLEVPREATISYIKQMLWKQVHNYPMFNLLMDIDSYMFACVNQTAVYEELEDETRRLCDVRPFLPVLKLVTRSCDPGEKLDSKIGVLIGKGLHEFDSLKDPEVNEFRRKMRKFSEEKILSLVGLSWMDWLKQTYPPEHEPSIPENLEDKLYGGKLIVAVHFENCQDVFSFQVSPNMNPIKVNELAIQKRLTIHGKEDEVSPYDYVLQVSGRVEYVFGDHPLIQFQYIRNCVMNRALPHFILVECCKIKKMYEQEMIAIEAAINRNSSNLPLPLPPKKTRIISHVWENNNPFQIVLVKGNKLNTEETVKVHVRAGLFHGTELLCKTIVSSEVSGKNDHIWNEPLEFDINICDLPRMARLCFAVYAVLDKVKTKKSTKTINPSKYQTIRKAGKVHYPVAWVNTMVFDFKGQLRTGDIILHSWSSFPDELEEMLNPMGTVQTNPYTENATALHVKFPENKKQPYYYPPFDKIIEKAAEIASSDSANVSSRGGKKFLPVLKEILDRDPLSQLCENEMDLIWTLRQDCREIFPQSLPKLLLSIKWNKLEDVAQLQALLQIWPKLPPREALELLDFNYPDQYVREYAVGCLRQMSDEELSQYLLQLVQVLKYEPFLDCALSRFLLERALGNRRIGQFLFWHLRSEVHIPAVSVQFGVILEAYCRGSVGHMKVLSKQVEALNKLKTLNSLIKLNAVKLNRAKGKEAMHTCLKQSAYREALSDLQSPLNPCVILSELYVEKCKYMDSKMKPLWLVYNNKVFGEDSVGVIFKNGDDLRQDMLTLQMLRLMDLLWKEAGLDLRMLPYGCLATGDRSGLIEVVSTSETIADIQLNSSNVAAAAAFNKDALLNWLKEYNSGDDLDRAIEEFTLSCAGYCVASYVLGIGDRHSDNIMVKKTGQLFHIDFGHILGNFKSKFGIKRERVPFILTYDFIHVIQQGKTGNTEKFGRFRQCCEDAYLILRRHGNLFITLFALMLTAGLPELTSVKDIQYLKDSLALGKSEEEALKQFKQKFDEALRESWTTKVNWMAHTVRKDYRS
Sequence of PI3-kinase p110-alpha/p85-alpha (P27986 whole entry): as the sequence (P27986 whole entry) above
Sequence of PI3-kinase p110-alpha/p85-alpha (P42336 whole entry): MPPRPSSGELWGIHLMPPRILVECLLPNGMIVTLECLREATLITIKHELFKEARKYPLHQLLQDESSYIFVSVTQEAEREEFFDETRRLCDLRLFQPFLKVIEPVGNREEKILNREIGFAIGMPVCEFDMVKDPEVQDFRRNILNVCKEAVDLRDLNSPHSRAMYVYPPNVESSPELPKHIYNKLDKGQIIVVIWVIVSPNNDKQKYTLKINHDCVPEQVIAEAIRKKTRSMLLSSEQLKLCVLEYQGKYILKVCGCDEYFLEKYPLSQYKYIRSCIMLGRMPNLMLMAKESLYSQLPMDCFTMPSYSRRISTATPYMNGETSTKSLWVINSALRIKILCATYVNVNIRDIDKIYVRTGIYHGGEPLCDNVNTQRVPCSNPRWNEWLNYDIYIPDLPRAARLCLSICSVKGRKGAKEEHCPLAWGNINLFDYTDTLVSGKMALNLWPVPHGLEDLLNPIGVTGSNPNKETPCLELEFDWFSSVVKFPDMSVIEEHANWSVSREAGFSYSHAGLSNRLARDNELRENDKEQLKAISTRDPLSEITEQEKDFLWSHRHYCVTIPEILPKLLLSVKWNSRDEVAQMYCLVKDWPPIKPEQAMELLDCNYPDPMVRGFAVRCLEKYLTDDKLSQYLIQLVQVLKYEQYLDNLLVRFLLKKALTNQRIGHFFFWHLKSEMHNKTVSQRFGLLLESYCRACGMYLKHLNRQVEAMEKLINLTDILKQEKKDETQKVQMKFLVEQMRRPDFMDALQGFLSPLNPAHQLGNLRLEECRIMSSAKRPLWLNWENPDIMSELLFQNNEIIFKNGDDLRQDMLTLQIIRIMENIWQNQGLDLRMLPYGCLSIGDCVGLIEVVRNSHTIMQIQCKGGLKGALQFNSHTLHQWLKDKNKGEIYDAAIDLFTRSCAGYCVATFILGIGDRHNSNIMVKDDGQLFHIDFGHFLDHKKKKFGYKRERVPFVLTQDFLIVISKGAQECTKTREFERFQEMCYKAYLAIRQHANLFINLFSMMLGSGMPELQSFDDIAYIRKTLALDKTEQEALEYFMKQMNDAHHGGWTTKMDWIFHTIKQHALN
T1 sequence (P42336 whole entry H1047R, canonical isoform): as the sequence (P42336 whole entry) above, with H1047R counted along it

Row | IC50 [2] [nM] | IC50 [5] [nM] | IC50 (PI3K p110 beta/p85 alpha) [nM] | SMILES | IC50 [3] [nM] | IC50 [4] [nM] | other results
1 | – | – | – | CN(C)CCCOc1cccc2c1nc(C(F)F)n2-c1nc(N2CCOCC2)nc(N2CCOCC2)n1.Cl | – | – | solubility [1]: 25 mg/mL
2 | 130 | 53 | 150 | FC(F)c1nc2c(OCCN3CCOCC3)cccc2n1-c1nc(N2CCOCC2)nc(N2CCOCC2)n1 | 105 | 71 | –
3 | 28 | 28 | 75 | NCCCOc1cccc2c1nc(C(F)F)n2-c1nc(N2CCOCC2)nc(N2CCOCC2)n1 | 32 | 9 | –
4 | 29 | 18 | 76 | FC(F)c1nc2c(OCCCN3CCOCC3)cccc2n1-c1nc(N2CCOCC2)nc(N2CCOCC2)n1 | 60 | 30 | –
5 | 33 | 13 | 30 | CN(C)CC(O)COc1cccc2c1nc(C(F)F)n2-c1nc(N2CCOCC2)nc(N2CCOCC2)n1 (stereo not given) | 330 | 110 | –
6 | 41 | 5.5 | 53 | OC(COc1cccc2c1nc(C(F)F)n2-c1nc(N2CCOCC2)nc(N2CCOCC2)n1)CN1CCOCC1 (stereo not given) | 54 | 25 | –
7 | 174 | 15 | 73 | CN(C)CCNc1cccc2c1nc(C(F)F)n2-c1nc(N2CCOCC2)nc(N2CCOCC2)n1 | 200 | 110 | –
8 | 119 | 52 | 740 | NCC(=O)Nc1cccc2c1nc(C(F)F)n2-c1nc(N2CCOCC2)nc(N2CCOCC2)n1 | 140 | 60 | –
9 | 379 | 99 | 1040 | CN(C)CC(=O)Nc1cccc2c1nc(C(F)F)n2-c1nc(N2CCOCC2)nc(N2CCOCC2)n1 | 50 | 50 | –
10 | 855 | 210 | 3010 | NCCC(=O)Nc1cccc2c1nc(C(F)F)n2-c1nc(N2CCOCC2)nc(N2CCOCC2)n1 | 440 | 120 | –
11 | 486 | 112 | 1260 | CN(C)CCC(=O)Nc1cccc2c1nc(C(F)F)n2-c1nc(N2CCOCC2)nc(N2CCOCC2)n1 | 290 | 140 | –
12 | 12 | 4.7 | 24 | OCC(O)COc1cccc2c1nc(C(F)F)n2-c1nc(N2CCOCC2)nc(N2CCOCC2)n1 (stereo not given) | 26 | 25 | –
13 | 17 | 20 | 130 | NCCOc1cccc2c1nc(C(F)F)n2-c1nc(N2CCOCC2)nc(N2CCOCC2)n1 | 52 | 22 | –
14 | 35 | 19 | 105 | CN(C)CCOc1cccc2c1nc(C(F)F)n2-c1nc(N2CCOCC2)nc(N2CCOCC2)n1 | 450 | 150 | –
15 | 52 | 39 | 274 | O=C(O)COc1cccc2c1nc(C(F)F)n2-c1nc(N2CCOCC2)nc(N2CCOCC2)n1 | 8500 | 3400 | –
16 | 5.3 | 2.6 | 16 | OCCOc1cccc2c1nc(C(F)F)n2-c1nc(N2CCOCC2)nc(N2CCOCC2)n1 | 60 | 60 | –
17 | 10 | 22 | 170 | OCCCOc1cccc2c1nc(C(F)F)n2-c1nc(N2CCOCC2)nc(N2CCOCC2)n1 | 71 | 18 | –
18 | – | – | – | Cn1c(=O)n(-c2ccc(C(C)(C)C#N)cc2)c2c3cc(-c4cnc5ccccc5c4)ccc3ncc21 [DACTOLISIB] | – | – | inhibition in vivo at 15 mg/kg [15]: 60.3%; Activity (Mus musculus [16]): 5%
19 | – | – | – | FC(F)c1nc2ccccc2n1-c1nc(N2CCOCC2)nc(N2CCOCC2)n1 [ZSTK-474] | – | – | inhibition in vivo at 40 mg/kg [17]: 67.6%; Activity (Mus musculus [18]): 19%; Activity (Mus musculus [19]): Toxic

Row | SMILES | IC50 [2] [nM] | IC50 [5] [nM] | IC50 (PI3K p110 beta/p85 alpha) [nM] | IC50 [3] [nM] | IC50 [4] [nM] | other results
20 | CN(C)CCCOc1cccc2c1nc(C(F)F)n2-c1nc(N2CCOCC2)nc(N2CCOCC2)n1 | 11 | 4.5 | 7.3 | 170 | 40 | IC50 [6]: 74 nM; Activity (Mus musculus [7]): Toxic; Tmax [8]: 15 min; half-life [9]: 93.6 min; Activity (Mus musculus [10]): 5%; Cmax [11]: 1940 nM; inhibition in vivo at 60 mg/kg [12]: 56.3%; AUC(0-inf) [13]: 2.59 µM·h; IC50 [14]: 36 nM
